{"data": "Measurements from different studies", "target": "Calcium/calmodulin-dependent protein kinase type 1D (CAMK1D, Homo sapiens, UniProt Q8IU85)", "note": "Compare with care: the assays were run in different laboratories."}
{"Compound": "N[C@@H]1CCN(c2nccc(-c3cnn4ncccc34)n2)C1", "test": "binding", "conditions": "1 µM", "remaining binding [%]": 100}
{"Compound": "N#Cc1ccc(Nc2ccc3[nH]c(=O)[nH]c3c2)c(Cl)c1", "test": "cell-free assay, competition with immobilised ligand", "conditions": "1 µM", "remaining binding [%]": 92}
{"Compound": "CN(C)c1nccc(-c2cnc3ncccn23)n1", "test": "binding", "conditions": "1 µM", "remaining binding [%]": 80}
{"Compound": "O=C(NCCCN1CCOCC1)c1ccc(Nc2ncc(Cl)c(-c3ccc(Cl)s3)n2)cc1", "test": "binding, competition with immobilised ligand", "conditions": "1 µM", "remaining binding [%]": 44}
{"Compound": "CN([C@@H]1CCc2c(CC(=O)O)c3cc(S(C)(=O)=O)ccc3n2C1)S(=O)(=O)c1ccc(F)cc1", "test": "cell-free assay, competition with immobilised ligand", "conditions": "1 µM", "remaining binding [%]": 99}
{"Compound": "COc1ccnn2ncc(-c3ccnc(N(C)C)n3)c12", "test": "binding", "conditions": "1 µM", "remaining binding [%]": 100}
{"Compound": "O=C(c1ccc(Nc2nccc(-c3cc4ccccc4s3)n2)cc1)N1CCC(N2CCCC2)CC1", "test": "binding, competition with immobilised ligand", "conditions": "1 µM", "remaining binding [%]": 31}
{"Compound": "Cn1nc(C(=O)NCc2ccc(C(=O)O)cc2)cc1-c1ccc2[nH]ccc2c1", "test": "cell-free assay, competition with immobilised ligand", "conditions": "0.1 µM", "remaining binding [%]": 95}
{"Compound": "O=C(c1ccc(Nc2ncc(Cl)c(-c3cc4ccccc4s3)n2)cc1)N1CCC(N2CCCC2)CC1", "test": "binding, competition with immobilised ligand", "conditions": "1 µM", "remaining binding [%]": 29}
{"Compound": "CC1CCCN1c1nccc(-c2cnn3ncccc23)n1 (stereo not shown)", "test": "binding", "conditions": "1 µM", "remaining binding [%]": 100}
{"Compound": "O=C(Nc1c[nH]nc1C(=O)NC1CCNCC1)c1cc(F)cc(F)c1", "test": "binding, competition with immobilised ligand", "conditions": "1 µM", "remaining binding [%]": 100}
{"Compound": "O=C(N1CCS(=O)(=O)CC1)N1C[C@H](c2ccc(OC(F)(F)F)cc2)C[C@H](c2nc(C3CC3)no2)C1", "test": "cell-free assay, competition with immobilised ligand", "conditions": "1 µM", "remaining binding [%]": 91}
{"Compound": "C[C@@H]1CCN(c2nccc(-c3cnn4ncccc34)n2)C1", "test": "binding", "conditions": "1 µM", "remaining binding [%]": 86}
{"Compound": "O=C(N[C@H]1CCCCC/C=C\\C2C[C@@]2(C(=O)O)NC(=O)[C@@H]2C[C@@H](Oc3ccncc3)CN2C1=O)OC1CCCC1 (stereo partly shown)", "test": "cell-free assay, competition with immobilised ligand", "conditions": "1 µM", "remaining binding [%]": 94}
{"Compound": "FC(F)(F)Oc1cccc(-c2cnc3ccc(-c4ccncc4)nn23)c1", "test": "cell-free assay, competition with immobilised ligand", "conditions": "5 µM", "remaining binding [%]": 67}
{"Compound": "C[C@@H](c1ccc(-n2cnc3c(N)ncnc32)cc1)N1CCc2nn(C)c(Cc3ccccc3)c2C1=O", "test": "binding, competition with immobilised ligand", "conditions": "0.1 µM", "remaining binding [%]": 95}
{"Compound": "c1cncc(-c2cccc(Nc3nccc(NC4CCCCC4)n3)c2)c1", "test": "binding, competition with immobilised ligand", "conditions": "10 µM", "remaining binding [%]": 72}
{"Compound": "CNC(=O)Nc1ccc2c(c1)[C@@]1(CC2)OC(=O)N(CC(=O)N(Cc2ccc(F)cc2)[C@@H](C)C(F)(F)F)C1=O", "test": "cell-free assay, competition with immobilised ligand", "conditions": "1 µM", "remaining binding [%]": 100}
{"Compound": "CN(C)c1nccc(-c2cnn3ncccc23)n1", "test": "binding", "conditions": "1 µM", "remaining binding [%]": 100}
{"Compound": "CNC(=O)[C@@H]1CC[C@@H](n2c(-c3ccc4cnccc4c3)nc3ccc(C(=O)NCc4cccc(C(N)=O)c4)cc32)C1", "test": "binding, competition with immobilised ligand", "conditions": "1 µM", "remaining binding [%]": 100}
{"Compound": "Cc1cnn2ncc(-c3ccnc(N(C)C)n3)c2c1", "test": "binding", "conditions": "1 µM", "remaining binding [%]": 100}
{"Compound": "C=CC(=O)N1CCC(C(=O)NCC(=O)N2CCN(c3nc(-c4cnc(N)nc4C(F)F)nc(N4CCOCC4)n3)CC2)CC1", "test": "binding, competition with immobilised ligand", "conditions": "1 µM", "remaining binding [%]": 100}
